Published values of several laboratories.
Protocols differ between the studies behind these lines.
MTNR1B: Melatonin receptor type 1B (MTNR1B, Homo sapiens, UniProt P49286)
CDK7 with cyclin H: Cyclin-dependent kinase 7, with cyclin H (CDK7, Homo sapiens, UniProt P50613)

`c1ccc(-c2nc(NCC(c3ccccc3)c3ccccc3)c3ccccc3n2)cc1` gave a remaining activity of 30% (Sodium-dependent dopamine transporter (Slc6a3, Rattus norvegicus, UniProt P23977); transporter uptake, inhibitor, radiometric; 12.8 µM).
The ΔTm of `Oc1ccc(-c2nc(-c3ccncc3)c(-c3ccc(F)cc3)[nH]2)cc1` is reported as 0.34 °C (Bromodomain adjacent to zinc finger domain protein 1A (BAZ1A, Homo sapiens, UniProt Q9NRL2); thermal stability, DSF; 10 µM).
With `CCC(=O)NC1Cc2ccccc2C(c2ccccc2)C1` (stereo not drawn) the Emax was 34% (MTNR1B; GTPγS binding, agonist, radiometric; cell membranes).
`COc1cc(/C=C/C(=O)O)ccc1O` has an inhibition of -9.7% (CDK7 with cyclin H; enzyme activity, inhibitor, ADP detection; 10 µM).
`Cc1ccc(S(=O)(=O)NCC(=O)N2CCC[C@H]2C(=O)N[C@@H](CCCN=C(N)N)C(=O)Nc2ccc([N+](=O)[O-])cc2)cc1` gave a Km of 26.3 µM (Prothrombin (F2, Homo sapiens, UniProt P00734); enzyme activity, substrate, absorbance).
With `C[C@@H]1C(=O)O[C@H]2C[C@@]34[C@H]5C[C@@H](C(C)(C)C)[C@]36[C@@H](OC(=O)[C@@H]6O)O[C@@]4(C(=O)O5)[C@]21O` the inhibition was 35.3% (CDK7 with cyclin H; enzyme activity, inhibitor, ADP detection; 10 µM).
The Emax of `COc1cc2c(CCNC(C)=O)c[nH]c2cc1I` is reported as 97% (MTNR1B; GTPγS binding, agonist, radiometric; cell membranes).
`Cc1ccc(C(=O)Nc2ccc(CN3CCN(C)CC3)c(C(F)(F)F)c2)cc1C#Cc1cnc2cccnn12` has a remaining activity of 93% (Serine/threonine-protein kinase RIO3 (RIOK3, Homo sapiens, UniProt O14730); enzyme activity, inhibitor; 23.5 nM).
`COc1ccc2ncn(CCNC(C)=O)c2c1` has an Emax of 89% (MTNR1B; GTPγS binding, agonist, radiometric; cell membranes).
For `COc1ccc2cc3[n+](cc2c1OC)CCc1cc2c(cc1-3)OCO2`, the inhibition was 22.3% (CDK7 with cyclin H; enzyme activity, inhibitor, ADP detection; 10 µM).
`CCc1ccc2scc(CCNC(C)=O)c2c1` has an Emax of 75% (MTNR1B; cAMP, agonist, TR-FRET; CHO-K1; 20 min).
The inhibition of `CC/C(=C(/CC)c1ccc(O)cc1)c1ccc(O)cc1` is reported as 14.7% (CDK7 with cyclin H; enzyme activity, inhibitor, ADP detection; 10 µM).
